For one assay, the system named is MDA-MB-231. The assay can be described thus: Antitumor activity against human MDA-MB-231 cells after 6 days by SRB assay. The settings on record: MDA-MB-231, 144 h. The assay is classed as functional, cell-based. Summed up:
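MDA-MB-231 cells in DMEM with 5% FBS, 37 °C, 5% CO2, seeded 1.3 × 10³ cells/well and adhered 24 h; treated 0.25 to 64 µM (five wells per treatment, vehicle EtOH or DMSO) for 6 days. TCA-fixed, SRB-stained, OD 540 nm. Proliferation index = OD at day 6 / OD at time zero; IC50 from means of three independent experiments.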
For orientation: The SRB assay estimates cell density from bound dye.

The subject of assay [1] is Aorta. As to the kind of experiment: Vasorelaxant activity in Wistar rat aortic rings assessed as reduction in KCL-induced contractile tone. The format is functional, tissue-based. Summed up:
(§1)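 Endothelium-denuded thoracic aortic rings from male normotensive Wistar rats (250–350 g), equilibrated 60 min, precontracted with KCl 30 mM. Compounds added cumulatively at threefold increasing concentrations up to 30 µM. Efficacy is the maximal relaxation, or the response at 30 µM, as % of KCl tone. pIC50 is −log molar concentration halving tone, not calculated below 50% efficacy; mean ± SE, 5–10 experiments.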

Assay [2] relates to Aorta. As to the kind of experiment: Vasorelaxant activity in Wistar rat aortic rings assessed as reduction in KCL-induced contractile tone in presence of tetraethylammonium chloride. The assay is classed as functional, tissue-based.
The subject of assay [3] is Aorta. The assay can be described thus: Vasorelaxant activity in Wistar rat aortic rings assessed as reduction in KCL-induced contractile tone at 30 uM. The assay is classed as functional. Summed up:
as §1

Activity calls are given as the source filed them. No cut-off for these calls is given here.

The IC50 is the concentration at which inhibition is half-maximal. Usually Emax stands for the maximal effect, on the per cent scale that the assay sets. On to `Oc1cc(O)cc(-c2cc3ccc(O)cc3nc2Cl)c1`, for which the values for the IC50 in the assay on MDA-MB-231 and in the assay on Aorta [1] were 47.4 µM and 15.8 µM, respectively. Moreover, in the assay with Aorta [2], the outcome was inactive. Further, the Emax at 30 µM in the assay on Aorta [3] came to 84.6%.
Turning to `Oc1cc(O)cc(-c2nc3ccc(O)cc3s2)c1`, the IC50 in the assay with MDA-MB-231 is 19.4 µM; in the assay with Aorta [1], 12 µM. The outcome in the assay with Aorta [2] was Active. Further, the Emax at 30 µM with Aorta [3] was 88.2%.
For `Oc1ccc(/C=C/c2cc(O)cc(O)c2)cc1` [RESVERATROL], the IC50 with Aorta [1] was 6.92 µM. In addition, the result with Aorta [2] was inactive. Also, the Emax at 30 µM in the assay with Aorta [3] was found to be 83%.
On to `Oc1cc(O)cc(-c2cnc3cc(O)ccc3c2)c1`, for which, in the assay on MDA-MB-231, the IC50 amounted to 17.4 µM. The maximum response (Emax) at 30 µM with Aorta [3] stood at 17.2%.
`Oc1ccc(-c2nc3cc(O)cc(O)c3s2)cc1` returned an IC50 in the assay on MDA-MB-231 of 67.6 µM. In addition, in the assay on Aorta [2], the outcome was inactive. In the assay with Aorta [3], the Emax at 30 µM turned out to be 39.6%.
Turning to `Oc1cc(O)cc(-c2nc3cccc(O)c3s2)c1`, the IC50 in the assay with MDA-MB-231 was 18.1 µM; in the assay on Aorta [1], 15.5 µM. Besides, the outcome with Aorta [2] was inactive. Besides, the Emax at 30 µM in the assay on Aorta [3] was 76.8%.
The matching figures for `Oc1cc(O)cc(-c2cc3cc(O)ccc3o2)c1`: 46.1 µM, 15.5 µM, “inactive” and 77.2%.
Take `Oc1cc(O)cc(-c2ccc3cc(O)ccc3c2)c1`: the 50% inhibitory concentration (IC50) in the assay on Aorta [1] was 12.9 µM. Moreover, the result in the assay on Aorta [2] was inactive. The Emax at 30 µM in the assay with Aorta [3] amounted to 78.5%.
`Oc1ccc(-c2nc3c(O)cc(O)cc3s2)cc1`: the IC50 with MDA-MB-231 is > 100 µM; in the assay with Aorta [1], 12.6 µM. For the same compound, the outcome with Aorta [2] was inactive. The Emax at 30 µM in the assay with Aorta [3] turned out to be 80.6%.
Take `O/N=C/c1ccc(-c2cc(O)cc(O)c2)cc1O` [SALICYLALDOXIME]: the outcome in the assay on Aorta [2] was Active.

The values are drawn from ChEMBL document CHEMBL1240520, “Synthesis of heterocycle-based analogs of resveratrol and their antitumor and vasorelaxing properties” (Bioorg Med Chem, 2010).
